Assay [1] is described as follows: Antagonist activity at mouse GPCR by double antibody sandwich ELISA. The gist of the method: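 Double-antibody sandwich ELISA measuring mouse GPCR content, with a GPCR standard. Sample was mixed with diluted standard (37 ℃, 10 min), added to antibody-coated wells, then HRP conjugate was added (37 ℃, 30 min), followed by chromogens A and B and stop solution. OD450 was read within 5 min. Tested at 10 ng/L, 1 ng/mL, 0.1 μg/mL and 10 μg/mL, 30% DMSO in well. Percent inhibition versus no-inhibitor control (100%) from three independent experiments; IC50 from absorbance.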

A further assay is filed under the species Mus musculus. Briefly: Antagonist activity at mouse GPCR at 10 ng/L by double antibody sandwich ELISA relative to control.

In assay [1], `C=C1[C@H]2C[C@@]3([C@@H]1OC(=O)/C=C/c1ccccc1)[C@@H](CC2=O)[C@@]12[C@@H]4[C@@H]3C[C@@H]1[C@@](C)(CC[C@@H]2O)CN4CC` returned an IC50 of 0.29 nM. For the same compound, the inhibition in the assay filed under Mus musculus was determined as 57.1%.

Take `C=C1[C@H]2C[C@@]3([C@@H]1OC(=O)COC)[C@@H](CC2=O)[C@@]12[C@@H](OC(=O)COC)CC[C@@]4(C)CN(CC)[C@H]1[C@@H]3C[C@H]42`: the IC50 in assay [1] worked out at 0.08 nM. Further, in the assay listed under Mus musculus, the inhibition was determined as 85.3%.

As for `C=C1[C@H]2C[C@@]3([C@@H]1OC(=O)c1ccccc1)[C@@H](CC2=O)[C@@]12[C@@H]4[C@@H]3C[C@@H]1[C@@](C)(CC[C@@H]2O)CN4CC`, half-maximal inhibition in assay [1] (IC50) was put at 4.5 nM. In addition, the inhibition in the assay listed under Mus musculus amounted to 37.7%.

As for `C=C1[C@H]2C[C@@]3([C@@H]1O)[C@@H](C[C@@H]2O)[C@@]12[C@@H]4[C@@H]3C[C@@H]1[C@@](C)(CC[C@@H]2O)CN4CC`, the IC50 in assay [1] is above 10 nM. In the assay listed under Mus musculus, the inhibition was found to be 39.4%.

`C=C1[C@H]2C[C@@]3([C@@H]1OC(=O)CC)[C@@H](CC2=O)[C@@]12[C@@H](OC(=O)CC)CC[C@@]4(C)CN(CC)[C@H]1[C@@H]3C[C@H]42` returned a half-maximal inhibitory concentration (IC50) in assay [1] of 0.59 nM. The compound also showed an inhibition in the assay listed under Mus musculus of 65.9%.

Turning to `C=C1[C@H]2C[C@@]3([C@@H]1OC(=O)COCC)[C@@H](CC2=O)[C@@]12[C@@H](OC(=O)COCC)CC[C@@]4(C)CN(CC)[C@H]1[C@@H]3C[C@H]42`, the half-maximal inhibitory concentration (IC50) in assay [1] was 5.91 nM. The compound further returned an inhibition in the assay filed under Mus musculus of 55%.

Turning to `C=C1[C@H]2C[C@@]3([C@@H]1OC(=O)CCC)[C@@H](CC2=O)[C@@]12[C@@H](OC(=O)CCC)CC[C@@]4(C)CN(CC)[C@H]1[C@@H]3C[C@H]42`, in assay [1], the IC50 is 0.14 nM. In addition, the inhibition in the assay filed under Mus musculus was 77.4%.

`C=C1[C@H]2C[C@@]3([C@@H]1O)[C@@H](C/C2=N/NS(=O)(=O)c1ccc(C)cc1)[C@@]12[C@@H]4[C@@H]3C[C@@H]1[C@@](C)(CC[C@@H]2O)CN4CC` gave an IC50 in assay [1] above 10 nM. In the assay listed under Mus musculus, the inhibition was determined as 37.7%.

In the case of `C=C1[C@H]2C[C@@]3([C@@H]1O)[C@@H](C/C2=N/O)[C@@]12[C@@H]4[C@@H]3C[C@@H]1[C@@](C)(CC[C@@H]2O)CN4CC`, the IC50 in assay [1] was 0.55 nM. For the same compound, the inhibition in the assay listed under Mus musculus is 73.3%.

Compound `C=C1C(=O)[C@]23C[C@H]1C(=O)C[C@H]2[C@@]12[C@@H]4[C@@H]3C[C@@H]1[C@@](C)(CC[C@@H]2O)CN4CC` had an IC50 in assay [1] of 9.99 nM. Moreover, the inhibition in the assay filed under Mus musculus came to 54.6%.

On to `C=C1[C@H]2C[C@@]3([C@@H]1OC(=O)CC)[C@@H](C/C2=N/OC(=O)CC)[C@@]12[C@@H]4[C@@H]3C[C@@H]1[C@@](C)(CC[C@@H]2O)CN4CC`, for which the half-inhibitory concentration (IC50) in assay [1] came to 3.65 nM. In the assay listed under Mus musculus, this compound displayed an inhibition of 50.3%.

`C=C1[C@H]2C[C@@]3([C@@H]1OC(=O)CC)[C@@H](C/C2=N/OC(=O)CC)[C@@]12[C@@H](OC(=O)CC)CC[C@@]4(C)CN(CC)[C@H]1[C@@H]3C[C@H]42` came in with an IC50 in assay [1] above 10 nM. This compound came in with an inhibition in the assay listed under Mus musculus of 36.4%.

In assay [1], `C=C1[C@H]2C[C@@]3([C@@H]1OC(C)=O)[C@@H](CC2=O)[C@@]12[C@@H]4[C@@H]3C[C@@H]1[C@@](C)(CC[C@@H]2O)CN4CC` came in with an IC50 of 2.62 nM. This compound also registered an inhibition in the assay listed under Mus musculus of 48.6%.

For the compound `C=C1[C@H]2C[C@@]3([C@@H]1S)[C@@H](CC2=S)[C@@]12[C@@H]4[C@@H]3C[C@@H]1[C@@](C)(CC[C@@H]2S)CN4CC`, the concentration for half-maximal inhibition (IC50) in assay [1] is above 10 nM. Besides, in the assay listed under Mus musculus, the inhibition is 39.3%.

In turn, `C=C1[C@H]2C[C@@]3([C@@H]1OC(C)=O)[C@@H](CC2=O)[C@@]12[C@@H](OC(C)=O)CC[C@@]4(C)CN(CC)[C@H]1[C@@H]3C[C@H]42` came in with an IC50 in assay [1] of 0.51 nM. Further, the inhibition in the assay filed under Mus musculus worked out at 65.2%.

The compound `C=C1[C@H]2C[C@@]3([C@@H]1O)[C@@H](C[C@H]2O)[C@@]12[C@@H]4[C@@H]3C[C@@H]1[C@@](C)(CC[C@@H]2O)CN4CC` registered an IC50 in assay [1] above 10 nM. The same compound yielded an inhibition in the assay filed under Mus musculus of 46.3%.

With `C=C1C(=O)[C@]23C[C@H]1C(=O)C[C@H]2[C@@]12C(=O)CC[C@@]4(C)CN(CC)[C@H]1[C@@H]3C[C@H]42`, the 50% inhibitory concentration (IC50) in assay [1] was above 10 nM. This compound had an inhibition in the assay filed under Mus musculus of 34.6%.

On to `C=C1[C@H]2C[C@@]3([C@@H]1O)[C@@H](CC2=O)[C@@]12[C@@H]4[C@@H]3C[C@@H]1[C@@](C)(CC[C@@H]2O)CN4CC`, for which, in assay [1], half-maximal inhibition (IC50) was put at 3.21 nM. In addition, the inhibition in the assay filed under Mus musculus was determined as 62.8%.

`C=C1[C@H]2C[C@@]3([C@@H]1OC(=O)CCC)[C@@H](CC2=O)[C@@]12[C@@H]4[C@@H]3C[C@@H]1[C@@](C)(CC[C@@H]2O)CN4CC` displayed a half-inhibitory concentration (IC50) in assay [1] of 8.68 nM. The inhibition in the assay listed under Mus musculus is 49.8%.

For the compound `CCN1C[C@]2(C)CC[C@H](O)[C@]34[C@@H]1[C@H](C[C@H]23)[C@@]12C[C@@H](C(=O)C[C@H]14)C(CO)(OC(=O)c1cccc(Cl)c1)[C@H]2O` (stereo not given in full), the IC50 in assay [1] amounted to 0.23 nM. Moreover, the inhibition in the assay filed under Mus musculus turned out to be 68.7%.

For the origin of these results see ChEMBL document CHEMBL4392839, “Syntheses and bioactivities of songorine derivatives as novel G protein-coupled receptor antagonists” (Bioorg Med Chem, 2019).
